Most compounds without a hit are left out; they make up all but 1.4% or so of the library.
GSTO1 counter – GSTO1 inhibition, counter-screen for RBBP9 inhibitors. P78417. recombinant GSTO1, activity-based probe fluorescence polarization. inhibition, % at 5.96 µM. hit rate 1.1% among 300,000;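 active means inhibition above the campaign mean inhibition plus 3 SD, cut at about 35% in these data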;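 further: 0% = GSTO1-1 with DMSO and 100% = wells lacking GSTO1-1 enzyme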
Target sequence (P78417 whole entry, looked up): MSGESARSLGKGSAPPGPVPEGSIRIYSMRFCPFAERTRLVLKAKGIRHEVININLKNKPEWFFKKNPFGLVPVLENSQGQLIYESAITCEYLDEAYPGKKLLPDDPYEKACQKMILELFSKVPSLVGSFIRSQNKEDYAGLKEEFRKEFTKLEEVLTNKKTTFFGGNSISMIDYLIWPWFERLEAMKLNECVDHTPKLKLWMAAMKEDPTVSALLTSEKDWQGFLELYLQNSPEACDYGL
Redox H2O2 prof – compounds producing H2O2 with reducing agent – biochemical, NIH compound library profiling, artefact control for MLSCN library redox annotation, primary screen; activation, % at 10 µM; DTT-dependent redox cycling H2O2, phenol red/HRP absorbance; 100% = 100 µM peroxide control, 0% = buffer; AID 878; hit rate 0.03% among 200,000;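 active means activation of at least 50% relative to the plate's high and low controls in the primary single-dose screen; inactive means activation below 50%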;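 further: compound incubated with DTT at 0.8 mM final as the reducing agent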
HKDC1 inh – HKDC1 (human) hexokinase inhibition; recombinant HKDC1, G6PDH/diaphorase resazurin coupled fluorescence; inhibition, % at 20 µM; hit rate 0.16% among 340,000;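 active means inhibition above about 35% when tested at 20 µM, limit read from the data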;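 further: plate controls were DMSO wells with enzyme for no effect and DMSO wells lacking enzyme for full effect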
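Assay system: recombinant HKDC1 hexokinase; detection: coupled resazurin fluorescence, excitation 525 nm, emission 613 nm; benchmarks: DMSO-plus-enzyme-mix negative control, buffer-substituted positive control; compound dosing: single 20 µM dose; schedule: 90 min at room temperature in dark; also added: glucose plus 1 mM ATP as hexokinase substrates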
UBC9 SUMO inh – blocks human SUMOylation mediated by UBC9 | P63279 | HTRF SUMOylation assay, SAE1/SAE2 + UBC9, in vitro | inhibition, % at 35 µM | hit rate 0.36% among 290,000 | AID 2006; in the data active means inhibition above about 50%, passing the limit was not always enough
Target sequence (P63279 whole entry, looked up): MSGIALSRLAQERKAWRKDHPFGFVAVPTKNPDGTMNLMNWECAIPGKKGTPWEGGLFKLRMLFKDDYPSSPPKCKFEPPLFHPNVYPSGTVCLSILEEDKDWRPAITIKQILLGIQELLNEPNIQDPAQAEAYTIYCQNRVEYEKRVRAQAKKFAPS
Apaf-1 inh – blocks human Apaf-1 apoptosome activity; O14727; reconstituted apoptosome caspase-3 activity, DEVD-Rh110 fluorescence; inhibition, % at 20 µM; hit rate 0.71% among 330,000; AID 489030; active means inhibition of at least 40% at 20 µM;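 further: plate controls were DMSO wells for no effect and DEVD-CHO caspase inhibitor wells for full effect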
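Assay system: Apoptosome proteins | Medium: pH 7.5 Hepes buffer with CHAPS, BSA, DTT | Also added: Cytochrome c and DEVD-Rh110 substrate | Times: 30 min plus 50 min, RT | Detection: Rhodamine 110 fluorescence at Ex 480/Em 540 nm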
GSTO1 inh conf – GSTO1 (human) inhibition, confirmation; shares compounds with GSTO1 counter; recombinant GSTO1, probe fluorescence polarization; inhibition, % at 5.96 µM; hit rate 54% among 2,400;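 active means inhibition above the primary screen's cutoff, its mean inhibition plus 3 SD, cut at about 35% in these data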;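 further: loss of polarization as inhibitors block binding of rhodamine sulfonate ester activity probe; 0% = GSTO1 with DMSO and 100% = wells lacking GSTO1 enzyme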
GSTO1 ABPP inh – blocks recombinant human glutathione S-transferase omega 1; shares compounds with GSTO1 counter; AID 463110; hit rate 30% among 130; inhibition, % at 1 µM; recombinant GSTO1, gel ABPP SE-Rh probe fluorescence;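 active means inhibition of the enzyme GSTO1 above about 75%, limit read from the data; inactive means inhibition below that limit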
The depositor's hits bear a star; . = no result shown.

SMILES	GSTO1 counter	Redox H2O2 prof	HKDC1 inh	UBC9 SUMO inh	Apaf-1 inh	GSTO1 inh conf	others
COCCN(Cc1ccccc1)C(=O)c1cccc(S(=O)(=O)N2CCN(c3ccc(F)cc3)CC2)c1	0	.	1	.	34	.
Oc1ccc2ccccc2c1C=Nc1ccc(N2CCOCC2)cc1	41*	0	25	5	29	38*
CC(=O)NC1C(=O)N(CCc2ccccc2)c2ccc(Br)cc21 (configuration not stated)	.	0	-3	2	.	.
Cc1cc(C)n(-c2cc(O)c(-n3nc(C)cc3C)cc2O)n1	47*	-1	0	17	-1	3
Clc1ccccc1C1Nc2cccc3cccc(c23)N1	43*	.	11	43	35	8
c1ccc2c3c([nH]c2c1)-c1[nH]ncc1CC3	74*	2	-2	17	1	11
CCN(CC)S(=O)(=O)c1ccc(C(=O)NCCc2cc3c(OC)ccc(OC)c3[nH]c2=O)cc1	-6	1	28	5	5	.
Cn1c(CNC(=O)c2ccco2)nnc1SCC(=O)c1ccc(F)cc1	4	.	-3	22	3	.
CCCN1c2cccc3cccc(c23)S1(=O)=O	-4	-2	8	26	16	.
O=C(NCCO)c1ccc(Cl)c(Cl)c1	7	0	-5	12	5	.
Cc1ccc(NC(=O)Cc2nc(CCl)cs2)cc1	58*	.	9	3	-1	95*	GSTO1 ABPP inh=87*
Cc1cccc(NC(=O)CSc2nnc(-c3ccco3)c(-c3ccco3)n2)c1C	42*	3	17	36	24	16
CCCN1CCC(=O)N([C@H](CSc2ccc(Br)cc2)c2ccccc2)CC1	53*	.	-2	19	22	8
COc1ccc(C(=O)N/C(=C/c2ccccc2F)C(=O)NCCN2CCOCC2)cc1OC	0	.	1	14	9	.
O=C(CCc1ccc(O)c(O)c1)N/N=C/c1ccc2c(c1)OCO2	44*	.	5	14	0	11
O=S(=O)(c1ccc(Cl)cc1)c1cc(O)ccc1O	61*	.	8	4	2	2
Cc1ccc(S(=O)(=O)N(CC(O)CN2CCOCC2)c2cc(Cl)ccc2Cl)cc1 (configuration not stated)	6	-4	-6	-2	-11	.
CCC1=NNc2cccc3c(OC)ccc1c23	73*	2	.	59*	52*	27
Cc1cc(C(=O)O)ccc1-n1c(C)ccc1C	46*	2	.	.	25	20
O=C(Nc1ccccc1N1CCCCC1)c1ccc(-c2ccc(Cl)cc2)o1	-4	3	-7	20	24	.
CCn1cc(NC(=O)CCl)c(C)n1	72*	-1	.	0	-4	81*
CCN(CC(=O)Nc1c(F)cccc1F)C(=O)C1CCN(S(=O)(=O)c2ccc(C)c(C)c2)CC1	1	.	-7	.	-5	.
COc1ccc(CNC(=O)[C@@H](NC(=O)C2CCN(C(=O)[C@@H](N)Cc3ccccc3)CC2)C(C)C)cc1	-5	.	6	-14	-10	.
CCOC(=O)C1=C(C)N(c2ccc(C)cc2)C(=O)/C1=C\c1ccc(O)c(OC)c1	46*	.	14	-2	-22	7
O=C(c1cccs1)N1CCC(c2nc3c(nnn3Cc3ccccc3Cl)c(=O)[nH]2)CC1	-2	.	5	6	26	.
SMILES	GSTO1 counter	Redox H2O2 prof	HKDC1 inh	UBC9 SUMO inh	Apaf-1 inh	GSTO1 inh conf	others
CN1CCN(C2=C(Cl)C(=O)C(c3cnc(N4CCCCC4)s3)=C(Cl)C2=O)CC1	84*	3	55*	24	84*	19
O=C1C(=O)N(C/C=C/c2ccccc2)c2ccccc21	3	.	19	10	15	.
N#Cc1ccccc1OCC(=O)OCC(=O)NC1CCCC1	.	.	-5	.	5	.
COC(=O)C1(C)Cc2cc(OC(C)=O)c(OC(C)=O)cc2N1 (configuration not stated)	66*	.	.	4	19	24
Cc1cc(=O)oc2cc(OCC(=O)Nc3ccc(N4CCC(C)CC4)cc3)ccc12	11	.	0	12	11	.
O=C(/C(=N/N=C/c1ccc(O)c(O)c1O)c1ccccc1)c1ccccc1	50*	0	16	35	5	-4
Cc1ccc(S(=O)(=O)n2cnc3cc([N+](=O)[O-])ccc32)cc1C	3	-4	-4	-15	-1	.
O=C1NN(c2ccccc2)C(=O)/C1=C/c1ccc(-c2ccc(Cl)c(C(=O)O)c2)o1	.	-1	5	2	.	.
COc1ccc(C(C)NC(=O)C2CCCC2)cc1OC (configuration not stated)	-8	.	-9	1	-10	.
CCCCC(=O)NC(c1ccc(C(C)C)cc1)c1ccc2cccnc2c1O (configuration not stated)	-4	.	-20	-49	-463	.
COc1cc(-c2ccc(NC(C)=O)c(OC)c2)ccc1NC(C)=O	6	.	2	16	-8	.
CCN1C[C@@H]2[C@@H]3C(=O)N(Cc4ccccc4)C(=O)[C@@H]3[C@](C)(C1=O)N2C(=O)c1ccccc1	.	.	3	.	.	.
CSc1ccccc1NC(=O)COC(=O)c1ccccc1Cc1ccccc1	69*	0	-6	-9	18	4
Cc1cccc(CCNS(=O)(=O)c2ccc3c(c2)oc(=O)n3C)c1	55*	0	0	1	9	58*
CN1CCN(CCCNC(=O)c2ccc(/C=C3\Sc4ccccc4N(Cc4ccc(F)cc4)C3=O)cc2)CC1	.	0	8	15	.	.
O=[N+]([O-])c1ccc(/C=N/n2cnc3ccccc32)s1	55*	0	6	7	13	31
COc1cccc(OCC(=O)NC2CCS(=O)(=O)C2)c1 (configuration not stated)	.	.	-7	.	3	.
Cc1ccc(C(=O)c2coc3cc([N+](=O)[O-])c(O)c([N+](=O)[O-])c23)cc1	38*	0	15	15	19	19

High-throughput results deposited in PubChem BioAssay by several laboratories.
